Test results: ChEMBL document CHEMBL4689842, “EUbOPEN Chemogenomics Library wave 1” (2021)

Tested on: Fibroblast
Experiment: Multiplex assay against human fibroblast
Type: toxicity, cell-based
Method in brief: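 Four dyes were applied at seeding to live cells: Hoechst33342, BioTracker Green Microtubule Cytoskeleton Dye, MitoTracker Red and Annexin V Alexa Fluor 680. Imaging after compound addition used a CQ1 microscope at 37°C and 5% CO2. CellPathfinder machine-learning gating then sorted cells into Hoechst high-intensity objects or normal cells, normal cells into healthy, pyknosed or fragmented nuclei, and pyknosed cells into mitotic or apoptotic, with tubulin, mitochondrial-mass and membrane-permeability phenotypes given as per cents of healthy-nucleus cells.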

[1] = 12 h, 1 µM, compound concentration 1 uM, replicate 1
[2] = 12 h, 1 µM, compound concentration 1 uM, replicate 2
[3] = 12 h, 10 µM, compound concentration 10 uM, replicate 1
[4] = 12 h, 10 µM, compound concentration 10 uM, replicate 2
[5] = 24 h, 1 µM, compound concentration 1 uM, replicate 1
[6] = 24 h, 1 µM, compound concentration 1 uM, replicate 2
[7] = 24 h, 10 µM, compound concentration 10 uM, replicate 1
[8] = 24 h, 10 µM, compound concentration 10 uM, replicate 2
[9] = 48 h, 1 µM, compound concentration 1 uM, replicate 1
[10] = 48 h, 1 µM, compound concentration 1 uM, replicate 2
[11] = 48 h, 10 µM, compound concentration 10 uM, replicate 1
[12] = 48 h, 10 µM, compound concentration 10 uM, replicate 2

SMILES: COc1ccccc1CN[C@H]1C2CCN(CC2)[C@H]1C(c1ccccc1)c1ccccc1 [CP-96345]
- Population Apoptotic (%) [1]: 64%
- Population Fragmented Nuclei (%) [1]: 25%
- Population Healthy Nuclei (%) [1]: 43%
- Population Hoechst High Intensity Objects (%) [1]: 13%
- Population Membrane Permeable-Phenotype (%) [1]: 27%
- Population Mitochondria Different-Phenotype (%) [1]: 9%
- Population Mitotic Cells (%) [1]: 35%
- Population Normal (%) [1]: 86%
- Population Pyknosed Nuclei (%) [1]: 30%
- Population Tubulin-Different-Phenotype (%) [1]: 52%
- Total Cell Count [1]: 146
- Population Apoptotic (%) [2]: 66%
- Population Fragmented Nuclei (%) [2]: 4%
- Population Healthy Nuclei (%) [2]: 92%
- Population Hoechst High Intensity Objects (%) [2]: 0%
- Population Membrane Permeable-Phenotype (%) [2]: 4%
- Population Mitochondria Different-Phenotype (%) [2]: 7%
- Population Mitotic Cells (%) [2]: 33%
- Population Normal (%) [2]: 100%
- Population Pyknosed Nuclei (%) [2]: 3%
- Population Tubulin-Different-Phenotype (%) [2]: 8%
- Total Cell Count [2]: 90
- Population Apoptotic (%) [3]: 67%
- Population Fragmented Nuclei (%) [3]: 29%
- Population Healthy Nuclei (%) [3]: 45%
- Population Hoechst High Intensity Objects (%) [3]: 13%
- Population Membrane Permeable-Phenotype (%) [3]: 6%
- Population Mitochondria Different-Phenotype (%) [3]: 44%
- Population Mitotic Cells (%) [3]: 32%
- Population Normal (%) [3]: 86%
- Population Pyknosed Nuclei (%) [3]: 25%
- Population Tubulin-Different-Phenotype (%) [3]: 84%
- Total Cell Count [3]: 129
- Population Apoptotic (%) [4]: 50%
- Population Fragmented Nuclei (%) [4]: 2%
- Population Healthy Nuclei (%) [4]: 86%
- Population Hoechst High Intensity Objects (%) [4]: 3%
- Population Membrane Permeable-Phenotype (%) [4]: 1%
- Population Mitochondria Different-Phenotype (%) [4]: 45%
- Population Mitotic Cells (%) [4]: 50%
- Population Normal (%) [4]: 96%
- Population Pyknosed Nuclei (%) [4]: 10%
- Population Tubulin-Different-Phenotype (%) [4]: 26%
- Total Cell Count [4]: 77
- Population Apoptotic (%) [5]: 63%
- Population Fragmented Nuclei (%) [5]: 26%
- Population Healthy Nuclei (%) [5]: 49%
- Population Hoechst High Intensity Objects (%) [5]: 15%
- Population Membrane Permeable-Phenotype (%) [5]: 23%
- Population Mitochondria Different-Phenotype (%) [5]: 8%
- Population Mitotic Cells (%) [5]: 36%
- Population Normal (%) [5]: 84%
- Population Pyknosed Nuclei (%) [5]: 24%
- Population Tubulin-Different-Phenotype (%) [5]: 41%
- Total Cell Count [5]: 161
- Population Apoptotic (%) [6]: 54%
- Population Fragmented Nuclei (%) [6]: 4%
- Population Healthy Nuclei (%) [6]: 85%
- Population Hoechst High Intensity Objects (%) [6]: 2%
- Population Membrane Permeable-Phenotype (%) [6]: 1%
- Population Mitochondria Different-Phenotype (%) [6]: 4%
- Population Mitotic Cells (%) [6]: 45%
- Population Normal (%) [6]: 97%
- Population Pyknosed Nuclei (%) [6]: 9%
- Population Tubulin-Different-Phenotype (%) [6]: 17%
- Total Cell Count [6]: 114
- Population Apoptotic (%) [7]: 55%
- Population Fragmented Nuclei (%) [7]: 41%
- Population Healthy Nuclei (%) [7]: 43%
- Population Hoechst High Intensity Objects (%) [7]: 22%
- Population Membrane Permeable-Phenotype (%) [7]: 3%
- Population Mitochondria Different-Phenotype (%) [7]: 41%
- Population Mitotic Cells (%) [7]: 44%
- Population Normal (%) [7]: 77%
- Population Pyknosed Nuclei (%) [7]: 14%
- Population Tubulin-Different-Phenotype (%) [7]: 86%
- Total Cell Count [7]: 156
- Population Apoptotic (%) [8]: 40%
- Population Fragmented Nuclei (%) [8]: 2%
- Population Healthy Nuclei (%) [8]: 81%
- Population Hoechst High Intensity Objects (%) [8]: 1%
- Population Membrane Permeable-Phenotype (%) [8]: 2%
- Population Mitochondria Different-Phenotype (%) [8]: 31%
- Population Mitotic Cells (%) [8]: 60%
- Population Normal (%) [8]: 98%
- Population Pyknosed Nuclei (%) [8]: 16%
- Population Tubulin-Different-Phenotype (%) [8]: 14%
- Total Cell Count [8]: 92
- Population Apoptotic (%) [9]: 42%
- Population Fragmented Nuclei (%) [9]: 30%
- Population Healthy Nuclei (%) [9]: 60%
- Population Hoechst High Intensity Objects (%) [9]: 14%
- Population Membrane Permeable-Phenotype (%) [9]: 20%
- Population Mitochondria Different-Phenotype (%) [9]: 3%
- Population Mitotic Cells (%) [9]: 57%
- Population Normal (%) [9]: 85%
- Population Pyknosed Nuclei (%) [9]: 9%
- Population Tubulin-Different-Phenotype (%) [9]: 29%
- Total Cell Count [9]: 169
- Population Apoptotic (%) [10]: 50%
- Population Fragmented Nuclei (%) [10]: 36%
- Population Healthy Nuclei (%) [10]: 61%
- Population Hoechst High Intensity Objects (%) [10]: 12%
- Population Membrane Permeable-Phenotype (%) [10]: 25%
- Population Mitochondria Different-Phenotype (%) [10]: 4%
- Population Mitotic Cells (%) [10]: 50%
- Population Normal (%) [10]: 87%
- Population Pyknosed Nuclei (%) [10]: 2%
- Population Tubulin-Different-Phenotype (%) [10]: 36%
- Total Cell Count [10]: 82
- Population Apoptotic (%) [11]: 83%
- Population Fragmented Nuclei (%) [11]: 36%
- Population Healthy Nuclei (%) [11]: 58%
- Population Hoechst High Intensity Objects (%) [11]: 25%
- Population Membrane Permeable-Phenotype (%) [11]: 2%
- Population Mitochondria Different-Phenotype (%) [11]: 36%
- Population Mitotic Cells (%) [11]: 16%
- Population Normal (%) [11]: 75%
- Population Tubulin-Different-Phenotype (%) [11]: 61%
- Total Cell Count [11]: 172
- Population Apoptotic (%) [12]: 25%
- Population Fragmented Nuclei (%) [12]: 30%
- Population Healthy Nuclei (%) [12]: 66%
- Population Hoechst High Intensity Objects (%) [12]: 11%
- Population Membrane Permeable-Phenotype (%) [12]: 24%
- Population Mitochondria Different-Phenotype (%) [12]: 7%
- Population Mitotic Cells (%) [12]: 75%
- Population Normal (%) [12]: 88%
- Population Pyknosed Nuclei (%) [12]: 4%
- Population Tubulin-Different-Phenotype (%) [12]: 60%
- Total Cell Count [12]: 113
